# Experimental data from ChEMBL document CHEMBL3112482, “Nonclassical antifolates, part 5. Benzodiazepine analogs as a new class of DHFR inhibitors: synthesis, antitumor testing and molecular modeling study” (Eur J Med Chem, 2014).
# Assays:
# [1] = test system: SNB-75; assay: Growth inhibition of human SNB75 cells at 10 uM after 48 hrs; type: functional; conditions: SNB-75, 48 h, read-out: GI
# Method in brief: (§1)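 NCI 60-cell-line disease-oriented human tumor panel, single-dose primary screen at 10 µM. Data given as mean-graph percent growth of treated cells, reported as percent growth inhibition (GI %).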
# [2] = test system: K562; assay: Growth inhibition of human K562 cells at 10 uM after 48 hrs; type: functional; conditions: K562, 48 h, read-out: GI
# Method in brief: (§2)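 Single-dose primary screen in the NCI 60 human tumour cell line panel, run at the NCI facility. The panel covers nine subpanels: leukaemia, non-small cell lung, colon, CNS, melanoma, ovarian, renal, prostate and breast. Read-out was percent growth of treated cells, shown as a mean graph and reported as percent growth inhibition.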
# [3] = Growth inhibition of human EKVX cells at 10 uM after 48 hrs; type: functional; conditions: read-out: GI; method in brief: as §2
# [4] = test system: SK-OV-3; assay: Growth inhibition of human SKOV3 cells at 10 uM after 48 hrs; type: functional; conditions: SK-OV-3, 48 h, read-out: GI; method in brief: as §1
# [5] = Cytotoxicity against human renal cancer cells at 10 uM after 48 hrs; type: functional; conditions: Cancer cell lines
# [6] = target: T1, Dihydrofolate reductase (Bos taurus, UniProt P00376); assay: Inhibition of bovine liver DHFR measured for every 1 min of 10 mins
# T1 sequence (P00376 whole entry): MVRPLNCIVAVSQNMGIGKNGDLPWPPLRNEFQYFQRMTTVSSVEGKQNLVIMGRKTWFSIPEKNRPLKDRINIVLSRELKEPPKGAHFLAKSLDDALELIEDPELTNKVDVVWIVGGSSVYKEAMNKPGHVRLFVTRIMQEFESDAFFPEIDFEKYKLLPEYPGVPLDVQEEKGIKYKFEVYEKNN
# [7] = test system: HL-60(TB); assay: Growth inhibition of human HL-60(TB) cells at 10 uM after 48 hrs; type: functional; conditions: HL-60, 48 h, read-out: GI
# Method in brief: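 NCI 60-cell-line human tumour panel covering nine subpanels (leukaemia, non-small cell lung, colon, CNS, melanoma, ovarian, renal, prostate, breast), run at the NCI facility. Primary screen tested a single dose of each compound. Read-out was percent growth of treated cells versus untreated cells, reported from the mean graph as percentage growth inhibition.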
# [8] = test system: MCF7; assay: Growth inhibition of human MCF7 cells at 10 uM after 48 hrs; type: functional; conditions: MCF7, 48 h, read-out: GI; method in brief: as §2
# [9] = Cytotoxicity against human non-small cell lung cancer cells at 10 uM after 48 hrs; type: functional; conditions: Cancer cell lines; method in brief: as §2
# [10] = test system: PC-3; assay: Growth inhibition of human PC3 cells at 10 uM after 48 hrs; type: functional; conditions: PC-3, 48 h, read-out: GI; method in brief: as §2
# [11] = test system: MDA-MB-231; assay: Growth inhibition of human MDA-MB-231 cells at 10 uM after 48 hrs; type: functional; conditions: MDA-MB-231, 48 h, read-out: GI; method in brief: as §2
# [12] = Growth inhibition of human NCI-ADR-RES cells at 10 uM after 48 hrs; type: functional; conditions: read-out: GI; method in brief: as §2
# [13] = test system: ACHN; assay: Growth inhibition of human ACHN cells at 10 uM after 48 hrs; type: functional; conditions: read-out: GI; method in brief: as §2
# [14] = test system: HOP-62; assay: Growth inhibition of human HOP62 cells at 10 uM after 48 hrs; type: functional; conditions: HOP-62, 48 h, read-out: GI; method in brief: as §2
# [15] = test system: SR; assay: Growth inhibition of human SR cells at 10 uM after 48 hrs; type: functional; conditions: read-out: GI; method in brief: as §1
# [16] = Growth inhibition of human SF539 cells at 10 uM after 48 hrs; type: functional; conditions: SF-539, 48 h, read-out: GI; method in brief: as §1
# [17] = test system: T47D; assay: Growth inhibition of human T47D cells at 10 uM after 48 hrs; type: functional; conditions: read-out: GI; method in brief: as §1
# [18] = test system: NCI-H23; assay: Growth inhibition of human NCI-H23 cells at 10 uM after 48 hrs; type: functional; conditions: NCI-H23, 48 h, read-out: GI; method in brief: as §2
# [19] = Cytotoxicity against human leukemia cells at 10 uM after 48 hrs; type: functional; conditions: Leukemia cell
# [20] = test system: NCI-H322M; assay: Growth inhibition of human NCI-H322M cells at 10 uM after 48 hrs; type: functional; conditions: read-out: GI; method in brief: as §2
# [21] = test system: SF-268; assay: Growth inhibition of human SF268 cells at 10 uM after 48 hrs; type: functional; conditions: SF-268, 48 h, read-out: GI; method in brief: as §1
# [22] = test system: SNB-19; assay: Growth inhibition of human SNB19 cells at 10 uM after 48 hrs; type: functional; conditions: SNB-19, 48 h, read-out: GI; method in brief: as §1
# [23] = test system: SK-MEL-28; assay: Growth inhibition of human SK-MEL-28 cells at 10 uM after 48 hrs; type: functional; conditions: SK-MEL-28, 48 h, read-out: GI; method in brief: as §1
# [24] = test system: TK-10; assay: Growth inhibition of human TK10 cells at 10 uM after 48 hrs; type: functional; conditions: TK-10, 48 h, read-out: GI; method in brief: as §1
# [25] = test system: SK-MEL-5; assay: Growth inhibition of human SK-MEL-5 cells at 10 uM after 48 hrs; type: functional; conditions: SK-MEL-5, 48 h, read-out: GI; method in brief: as §1
# [26] = test system: SK-MEL-2; assay: Growth inhibition of human SK-MEL-2 cells at 10 uM after 48 hrs; type: functional; conditions: SK-MEL-2, 48 h, read-out: GI; method in brief: as §1
# [27] = test system: A549; assay: Growth inhibition of human A549 cells at 10 uM after 48 hrs; type: functional; conditions: A549, 48 h, read-out: GI; method in brief: as §2
# [28] = test system: NCI-H226; assay: Growth inhibition of human NCI-H226 cells at 10 uM after 48 hrs; type: functional; conditions: NCI-H226, 48 h, read-out: GI; method in brief: as §2
# [29] = Growth inhibition of human OVCAR4 cells at 10 uM after 48 hrs; type: functional; conditions: OVCAR-4, 48 h, read-out: GI; method in brief: as §2
# [30] = test system: OVCAR-3; assay: Growth inhibition of human OVCAR3 cells at 10 uM after 48 hrs; type: functional; conditions: OVCAR-3, 48 h, read-out: GI; method in brief: as §2
# [31] = test system: U-251; assay: Growth inhibition of human U251 cells at 10 uM after 48 hrs; type: functional; conditions: U-251, 48 h, read-out: GI; method in brief: as §1
# [32] = Growth inhibition of human OVCAR5 cells at 10 uM after 48 hrs; type: functional; conditions: OVCAR-5, 48 h, read-out: GI; method in brief: as §2
# [33] = Growth inhibition of human Hs 578T cells at 10 uM after 48 hrs; type: functional; conditions: read-out: GI; method in brief: as §2
# [34] = test system: Malme-3M; assay: Growth inhibition of human MALME-3M cells at 10 uM after 48 hrs; type: functional; conditions: read-out: GI; method in brief: as §2
# [35] = test system: OVCAR-8; assay: Growth inhibition of human OVCAR8 cells at 10 uM after 48 hrs; type: functional; conditions: OVCAR-8, 48 h, read-out: GI; method in brief: as §2
# [36] = test system: SW-620; assay: Growth inhibition of human SW620 cells at 10 uM after 48 hrs; type: functional; conditions: SW-620, 48 h, read-out: GI; method in brief: as §1
# [37] = Growth inhibition of human UO31 cells at 10 uM after 48 hrs; type: functional; conditions: UO-31, 48 h, read-out: GI; method in brief: as §1
smiles,measurement,setting,value
Nc1nc2c(c(-c3ccc(Cl)cc3)n1)CCC/C2=C\c1ccc(Cl)cc1,inhibition of growth at 10 µM,[1],< 30%
same,inhibition of growth at 10 µM,[2],56.5%
same,inhibition of growth at 10 µM,[3],< 30%
same,inhibition of growth at 10 µM,[4],< 30%
same,CC50,[5],78.4 µM
same,GI50,[5],14.7 µM
same,TGI,[5],40.6 µM
same,IC50,[6],17 µM
same,inhibition of growth at 10 µM,[7],35.2%
same,inhibition of growth at 10 µM,[8],66.9%
same,GI50,[9],15.2 µM
same,TGI,[9],55.7 µM
same,CC50,[9]; read-out: LC50 (the source's name),88.6 µM
same,inhibition of growth at 10 µM,[10],< 30%
same,inhibition of growth at 10 µM,[11],< 30%
same,inhibition of growth at 10 µM,[12],< 30%
same,inhibition of growth at 10 µM,[13],< 30%
same,inhibition of growth at 10 µM,[14],< 30%
same,inhibition of growth at 10 µM,[15],79.2%
same,inhibition of growth at 10 µM,[16],< 30%
same,inhibition of growth at 10 µM,[17],< 30%
same,inhibition of growth at 10 µM,[18],38.9%
same,GI50,[19],7.8 µM
same,LC50,[19],> 100 µM
same,TGI,[19],61.1 µM
same,inhibition of growth at 10 µM,[20],< 30%
same,inhibition of growth at 10 µM,[21],< 30%
same,inhibition of growth at 10 µM,[22],< 30%
same,inhibition of growth at 10 µM,[23],< 30%
same,inhibition of growth at 10 µM,[24],< 30%
same,inhibition of growth at 10 µM,[25],< 30%
same,inhibition of growth at 10 µM,[26],< 30%
same,inhibition of growth at 10 µM,[27],33.3%
same,inhibition of growth at 10 µM,[28],< 30%
same,inhibition of growth at 10 µM,[29],< 30%
same,inhibition of growth at 10 µM,[30],60.9%
same,inhibition of growth at 10 µM,[31],86.1%
same,inhibition of growth at 10 µM,[32],< 30%
same,inhibition of growth at 10 µM,[33],< 30%
same,inhibition of growth at 10 µM,[34],< 30%
same,inhibition of growth at 10 µM,[35],58.8%
same,inhibition of growth at 10 µM,[36],81.1%
same,inhibition of growth at 10 µM,[37],32.2%
